# From PubChem BioAssay
# HIF act – HIF pathway transcriptional activation | U2OS HRE-luciferase reporter, luminescence; normalized: DMSO 0%, desferrioxamine 100% | actives 0.32% (n = 300,000) | activation, % at 7.5 µM (by protocol);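 active means mean activation of at least 10% of the iron chelator positive control signal, with at least half of replicates also reaching 10%; inconclusive means mean and replicate majority disagree about reaching 10%; inactive means mean and most replicates under 10%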
# Yeast superoxide – yeast age-related superoxide inhibition as caloric restriction mimetic; S. cerevisiae aged cells, superoxide DHE fluorescence; active compounds read low; superoxide response (% of plate mean), % at 10 µM; AID 2690; actives 0.18% (n = 330,000);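 active means superoxide response under a set limit, about three screen SD below normal, cut at about 65% in these data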;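 further: yeast aged for seven days with compound at 30 °C before DHE staining; 100% = average MFI of all compound-treated wells on the plate with controls excluded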
# T cruzi repl – T. cruzi replication inhibition | T. cruzi beta-gal in NIH3T3, luminescence, 90 h | inhibition, % (concentration not given with the values) | actives 1.4% (n = 300,000);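 active means mean inhibition across valid replicates above about 55%, limit read from the data; inconclusive means mean below that limit but half or more replicates reach it; inactive means mean below it, under half of replicates reach it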;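 further: signal also drops with host cell toxicity which is not excluded here; 0% = plate median of DMSO wells and 100% = zero luminescence signal; higher percent means less beta-gal luminescence so fewer parasites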
#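 System: Mouse NIH/3T3 fibroblasts infected with β-gal-expressing T. cruzi Tulahuen C4 | Quantity: NIH/3T3 cells, 5,000 per well | Reagent: 5000 reporter trypomastigotes per well | Dosing: Compound pinned at 50 nL/well, DMSO | Schedule: 3 h host attachment, then at least 90 h co-culture | Detection: GalScreen luminescence, 60 min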
# AI-2 QS modul – modulators of Vibrio harveyi AI-2 quorum sensing system | actives 0.4% (n = 300,000) | Vibrio harveyi JMH597 AI-2 luminescence/OD600 ratio, 9 h; active compounds read low; strain lacks LuxN and CqsS sensors; 0 = neutral-control median | activity change, % at 7.5 µM; in the data active means activity change below about -75%, passing the limit was not always enough; inconclusive means no clear call, values can overlap the other calls;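 further: luminescence divided by OD600 gain over 9 h not by final OD600 alone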
# V-ATPase pHluor – regulators of yeast V-ATPase proton transport | S. cerevisiae, pHLuorin cytosolic pH fluorescence | response, % at 10 µM | actives 0.37% (n = 350,000); in the data active means response mostly above about 7.3%, no sharp cut-off; inactive means mostly below about 5.4%; further: actives read high
# NRP1-CendR mod – alters CendR peptide binding to human NRP-1 | O14786 | inhibition, % at 25 µM | actives 0.85% (n = 360,000) | FAM-RPARPAR peptide binding to NRP-1, fluorescence polarization;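 active means inhibition or corrected inhibition above about 18%, plus a signal ratio from 0.5 to 1.5, limit read from the data, passing the limit was not always enough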
# Target sequence (O14786 whole entry, looked up): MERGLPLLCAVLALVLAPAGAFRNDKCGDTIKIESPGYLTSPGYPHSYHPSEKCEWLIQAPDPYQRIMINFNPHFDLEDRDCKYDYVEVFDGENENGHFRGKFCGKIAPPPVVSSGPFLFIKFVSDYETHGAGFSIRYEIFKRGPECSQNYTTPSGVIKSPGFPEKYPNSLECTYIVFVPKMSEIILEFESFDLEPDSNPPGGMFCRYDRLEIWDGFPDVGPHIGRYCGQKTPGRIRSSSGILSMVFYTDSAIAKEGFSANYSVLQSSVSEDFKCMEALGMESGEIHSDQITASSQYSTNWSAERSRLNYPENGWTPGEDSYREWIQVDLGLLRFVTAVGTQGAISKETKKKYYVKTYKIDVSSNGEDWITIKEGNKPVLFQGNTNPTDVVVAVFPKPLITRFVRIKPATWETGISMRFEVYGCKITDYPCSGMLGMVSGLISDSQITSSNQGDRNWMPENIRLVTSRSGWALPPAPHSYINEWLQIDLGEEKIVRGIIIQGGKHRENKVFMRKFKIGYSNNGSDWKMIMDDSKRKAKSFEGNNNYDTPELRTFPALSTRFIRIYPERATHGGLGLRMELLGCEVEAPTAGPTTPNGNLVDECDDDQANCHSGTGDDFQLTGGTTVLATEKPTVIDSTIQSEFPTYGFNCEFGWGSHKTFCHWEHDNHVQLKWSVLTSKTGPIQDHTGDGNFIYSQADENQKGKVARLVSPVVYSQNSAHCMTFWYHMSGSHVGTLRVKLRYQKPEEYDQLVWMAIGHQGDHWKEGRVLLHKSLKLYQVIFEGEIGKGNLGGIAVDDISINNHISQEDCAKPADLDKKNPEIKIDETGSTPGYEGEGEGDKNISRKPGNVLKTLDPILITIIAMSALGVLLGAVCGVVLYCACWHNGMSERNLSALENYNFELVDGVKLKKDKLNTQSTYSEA
# * = called active by the depositor; ? = inconclusive; . = no result given. An excerpt weighted towards active compounds, which were near 3% of everything screened.
SMILES,HIF act,Yeast superoxide,T cruzi repl,AI-2 QS modul,V-ATPase pHluor,NRP1-CendR mod
CCOC(=O)C1CCCCN1C(=O)CCc1nnc(-c2ccc3c(c2)OCO3)o1 (centres undefined),2,103,8,8,-2,6
CCCCn1c2nc3ccccc3nc2c2c(=O)n(C(C)CC)cnc21 (centres undefined),0,128,23,21,6,-8
O=C1C=C(c2ccc(F)c(Cl)c2)C[C@@H](c2ccc(F)cc2)C1,.,101,.,.,-1,24*
CCSc1ncc(Cl)c(C(=O)Nc2ccc(S(=O)(=O)Nc3ncccn3)cc2)n1,0,86,-17,17,-4,2
CCCN(CC#CC(O)(c1ccccc1)c1cccnc1)CCC (centres undefined),-1,94,65*,45,-2,7
Cc1ccc(-c2noc(-c3ccccc3C(=O)N3CCOCC3)n2)cc1,0,108,3,10,-3,1
COc1ccc(-c2c[n+]3c(n2-c2ccccc2)SCC3)cc1,0,84,61*,16,3,-9
O=C(CNC(=O)c1ccc(-c2ccccc2)cc1)Nc1ccc(S(=O)(=O)Nc2ncccn2)cc1,0,84,-10,16,-2,-18
CCCCn1c(N)c(N(CCOC)C(=O)CCS(=O)(=O)c2ccc(C)cc2)c(=O)[nH]c1=O,.,.,.,.,1,-3
Cc1ccc2c(c1)N(C)/C(=C/c1cccc[n+]1C)S2,-8,119,76*,9,-1,-3
CC(C)(C)c1cc(C(c2cccnc2)N2CCN(CCO)CC2)cc(C(C)(C)C)c1O (centres undefined),0,77,61*,128,2,16
O=C(N/N=C/c1ccc([N+](=O)[O-])o1)C1CCCC1,1,107,72*,?,-2,-8
Cc1ccc2[nH]c(C(=O)N/N=C/c3ccccc3C(=O)O)c(-c3ccccc3)c2c1,-25,122,-2,23,1,-2
Cc1ccccc1C[n+]1cccc2ccccc21,-1,101,-16,13,-2,9
Cc1cnc(C(=O)Nc2cccc3cccnc23)cn1,-1,.,66*,2,-2,3
CCOc1ccc(-n2c(-c3ccccc3)c[n+]3c2CCC3)cc1,0,98,62*,6,-4,11
CCN(CC)S(=O)(=O)c1ccc(-c2nnc(SCC(=O)N3c4ccccc4CC3C)o2)cc1 (centres undefined),-1,101,32,23,3,-16
CCCCCCCCCCn1c2c(c(=N)c3c1CCC3)CCC2,-1,124,68*,30,2,7
Cc1cccnc1C(NC(=O)C1CCN(Cc2ccc(Cl)cc2)CC1)c1ccccc1 (centres undefined),.,.,.,.,.,-5
Cn1c(SCC(=O)c2ccccc2)nnc1-c1ccco1,13*,101,-9,28,3,1
CC1CN(CCCCOc2cccc(Oc3ccccc3)c2)CC(C)O1 (centres undefined),-1,70,56*,-2,-3,2
Cc1ccc(S(=O)(=O)N2CCOCC2)cc1NC(=O)CN(C)C1CCS(=O)(=O)C1 (centres undefined),-1,105,-12,16,-1,2
Cc1cc(Nc2nc3ccccc3nc2Cl)n(-c2ccc([N+](=O)[O-])cc2)n1,0,109,55*,20,0,11
O=C(NCc1cccs1)C1CCCCC1,-1,98,11,6,-8,0
COc1cc(O)c(C(CC(=O)N2CCOCC2)c2ccc3c(c2)OCO3)c(OC)c1 (centres undefined),0,97,-19,16,7,28*
SMILES,HIF act,Yeast superoxide,T cruzi repl,AI-2 QS modul,V-ATPase pHluor,NRP1-CendR mod
COCCN=C1N[C@@H](c2ccc(Br)cc2)C(C(=O)OC)=C(C)N1Cc1ccccc1,0,90,22,-4,-3,8
COc1cc(/C=c2\sc3nc(=O)c(-c4ccccc4)nn3c2=O)ccc1OCCC(C)C,.,109,.,.,0,40*
Cc1ccc(S(=O)(=O)CCC(=O)OCc2ccccc2F)cc1,0,101,-19,9,-2,-4
COc1cc(CNC(C)c2ccccc2)cc(Br)c1OCc1ccc(F)cc1 (centres undefined),-2,109,55*,9,2,13
Cc1ccc(-c2c[n+]3c(n2-c2ccccc2)SCC3)cc1,0,103,66*,19,-1,6
CC(=O)Nc1ccc(Nc2cc(C)c3ccccc3n2)cc1,-1,100,4,25,2,6
CC1(C)C(=O)Nc2ccccc2N1C(=O)COC(=O)c1ccc(NC(N)=O)cc1,.,.,.,.,0,-6
O=C(CSc1nnc(CNC(=O)C23CC4CC(CC(C4)C2)C3)n1-c1ccccc1)Nc1ccc(F)cc1,0,94,-2,8,-3,27*
CCCCCCCCCn1c2c(c(=N)c3c1CCC3)CCCC2,-1,.,58*,18,0,7
O=c1oc(-c2ccccc2Cl)nc2ccsc12,0,97,-7,-83*,-4,-17
CCSc1nnc(SCC(=O)Nc2cc(C)on2)s1,.,111,.,.,-1,-4
OCC[C@@H]1C[C@H](O)[C@@H](O)[C@@]2(CCCO2)O1,1,.,-10,14,4,24*
Cc1c(C(=O)NCCCN2CCCC2=O)oc2ccccc12,0,78,-3,0,0,-3
Cn1cc(Cl)c(C(=O)Nc2cnn(Cc3ccc(F)cc3)c2)n1,4,95,3,-81*,-4,7
Cc1nc(C)c(C(=O)N/N=C/c2c[nH]c3ccccc23)s1,4,96,10,15,-3,-3
C/C(=C\c1ccccc1)C(=O)N1CCN(c2cccc(C(F)(F)F)c2)CC1,-1,121,-24,3,1,29*
Cc1ccc(C(=O)N2CCN(C/C=C/c3ccccc3)CC2)cc1S(=O)(=O)N1CCOCC1,.,.,.,.,-2,-4
CCn1c(=O)c2c(nc3n2CCS3)n(C)c1=O,0,92,-12,6,-5,2
CCOc1ccc(NC(=O)C2CCCN(c3nn4c(=O)cc(C)nc4s3)C2)cc1 (centres undefined),0,87,-7,13,-21,3
